For 19 molecules, Ki and EC50 results are on record in ChEMBL document CHEMBL1156764, “Structure-based design of pteridine reductase inhibitors targeting African sleeping sickness and the leishmaniases” (J Med Chem, 2010).

For experiment [1], the target named is T1, Pteridine reductase 1 (Leishmania major, UniProt Q01782).
T1 sequence (Q01782 whole entry): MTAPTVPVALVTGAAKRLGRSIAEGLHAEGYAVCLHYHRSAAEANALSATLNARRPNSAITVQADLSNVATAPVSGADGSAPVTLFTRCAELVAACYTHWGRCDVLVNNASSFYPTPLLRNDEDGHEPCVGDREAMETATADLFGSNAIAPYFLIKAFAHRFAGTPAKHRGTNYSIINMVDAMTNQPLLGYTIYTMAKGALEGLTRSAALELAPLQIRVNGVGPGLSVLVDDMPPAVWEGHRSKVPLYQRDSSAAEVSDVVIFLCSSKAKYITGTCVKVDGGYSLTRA
The experiment is described as follows: Inhibition of Leishmania major recombinant PTR1. Summed up:
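Recombinant L. major PTR1, stored at 15 mg mL^-1 (stock) in 50 mM Tris-HCl, 250 mM NaCl, 20% glycerol, pH 7.5. Substrate was H2B, with a 10 mM stock in 0.1 M NaOH. Compound stocks were 100 mM in DMSO. IC50 came from dose–response fits corrected with Morrison's tight-binding equation. Ki was calculated from IC50 using the competitive-inhibition equation.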

The nature of experiment [2]: Inhibition of Trypanosoma brucei recombinant PTR1. Summed up: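 Recombinant enzyme stored at 15 mg mL^-1 in 50 mM Tris-HCl, 250 mM NaCl, 20% glycerol, pH 7.5. Substrate was H2B, prepared as a 10 mM stock in 0.1 M NaOH. Compound stocks were 100 mM in DMSO. IC50 came from dose–response plots fitted with Morrison's tight-binding equation. Ki was calculated from IC50 assuming competitive inhibition.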

Experiment [3] relates to Trypanosoma brucei brucei. Nature of the experiment: Antitrypanosomal activity against Trypanosoma brucei brucei Lister 427 blood stream form by Alamar blue assay. The format is functional. The following applies: read-out: ED50 (the source's name). Put shortly: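 Bloodstream-form Lister 427 grown at 37 °C, 5% CO2 in HMI-9 with neomycin pressure (T7 polymerase and tetracycline repressor lines), fetal calf serum 10%, folate not reduced. Exposed to increasing inhibitor concentrations. Viability read by Alamar blue. ED50 taken from dose–response plots. Three separate determinations, each in quadruplicate (n = 12).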
In general terms: The colour change of resazurin is a common sign of viable cells or microbes.

As to `CC1=Nc2c(N)nc(N)nc2NC1(C)C`, the inhibition constant (Ki) (usually a measure of affinity in units of concentration, obtained from inhibition or displacement) in experiment [1] is 12 µM; in experiment [2] it was above 35 µM. For `Nc1nc2[nH]ccc2c(=S)[nH]1`, the Ki is above 27 µM in experiment [1] and above 35 µM in experiment [2]. The matching figures for `Nc1cc(NC2CC2)nc(N)n1`: above 27 µM and above 35 µM. The matching figures for `Nc1cc(SCc2ccccc2)nc(N)n1`: 0.6 µM and 3.2 µM. Regarding `Nc1nc2[nH]cc(CCc3ccccc3)c2c(=O)[nH]1`, in experiment [1], the Ki was above 27 µM. Consider `N#Cc1c(Br)[nH]c2nc(N)[nH]c(=O)c12`, for which the Ki in experiment [1] is above 27 µM; in experiment [2], 3.9 µM.

Turning to `CCc1ccc(-c2[nH]c3nc(N)[nH]c(=O)c3c2C#N)cc1`, the values for the Ki in experiment [1] and in experiment [2] were 16.4 µM and 0.5 µM, respectively. For `CC(C)c1nc2nc(N)nc(N)c2nc1C(C)C`, in that order: 0.24 µM and 3.3 µM. Take `N#Cc1c(-c2ccc3c(c2)OCO3)[nH]c2nc(N)[nH]c(=O)c12`: in experiment [3], the EC50 turned out to be 123 µM. For the same molecule, the Ki was found to be 2.6 µM in experiment [1] and 0.4 µM in experiment [2]. As to `Nc1cc(N)nc(N)n1`, the Ki is above 27 µM in experiment [1] and above 35 µM in experiment [2]. Consider `N#Cc1c[nH]c2nc(N)[nH]c(=O)c12`, for which the figures for the Ki in experiment [1] and in experiment [2] were above 27 µM and 5.8 µM, respectively. `COc1ccc(CSc2cc(N)nc(N)n2)cc1`: the Ki was found to be 2.7 µM in experiment [1] and 18 µM in experiment [2]. Consider `COc1ccc(-c2[nH]c3nc(N)[nH]c(=O)c3c2C#N)cc1`, for which the EC50 in experiment [3] was 274 µM. Also, the figures for the Ki in experiment [1] and in experiment [2] were 3.4 µM and 0.36 µM, respectively. Regarding `N#Cc1c(-c2ccccc2)[nH]c2nc(N)[nH]c(=O)c12`, the Ki in experiment [1] is above 27 µM; in experiment [2], 0.71 µM. Consider `N#Cc1c(-c2cccc(C=O)c2)[nH]c2nc(N)[nH]c(=O)c12`, for which the figures for the Ki in experiment [1] and in experiment [2] were 4.2 µM and 0.29 µM, respectively. For `Cc1ccc(Sc2cc(N)nc(N)n2)cc1`, in that order: 27 µM and 5.4 µM. For `Nc1nc(N)c2nc(-c3ccccc3)c(N)nc2n1`, in that order: 3.4 µM and 1.2 µM. Consider `Nc1nc2c(c(=O)[nH]1)CC=N2` [7-DEAZAGUANINE], for which, in experiment [2], the Ki was above 35 µM.

Turning to `CCc1nc(N)nc(N)c1-c1ccc(Cl)cc1` [PYRIMETHAMINE], in experiment [3], the EC50 was 26.6 µM.
